Screening results (PubChem)
This is a sample that favours compounds with a hit; in the whole collection about 1.9% have one here.
bCat nuc transl = modulators of beta-catenin nuclear translocation. HeLa beta-catenin nuclear translocation, immunofluorescence imaging. nuclear translocation activity, % at 5 µM. actives 0.3% (n = 190,000). AID 1665;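 active = nuclear translocation activity above 50% at 5 µM, with a well cell count of 50 or more; inconclusive = wells under 50 cells across six images, flagged as toxic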;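 also: per-cell ratio of nuclear to cytoplasmic median beta-catenin stain intensity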
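assay system = human HeLa cells, endogenous beta-catenin | times = compound treatment 24 h, 37°C, 5% CO2 | detection = Anti-beta-catenin immunofluorescence on PFA-fixed, Triton-permeabilized cells, DAPI nuclei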
MT stabilizer = stabilizes microtubules in HeLa cells; % tubulin-high responders, % at 10 µM; HeLa tubulin immunostaining HCS, 24 h; share of cells brighter than vehicle mean+2SD; actives 0.83% (n = 200,000); AID 2205;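 active = plate Z-score above 3 for both tubulin-high and condensed-nucleus cell shares, with cell loss under 80%, at 10 µM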;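 also: anti alpha tubulin signal scored within the nucleus-defined area of each cell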
Ins promoter up = MIN6 insulin promoter up-regulation; actives 0.3% (n = 190,000); MIN6 insulin promoter-GFP reporter, high-content imaging; stronger effect = higher value; z-score at 5 µM;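 active = z-score above 3 at 5 µM with at least 500 cells counted in the well; inconclusive = wells under 500 cells, flagged as cytotoxic or low count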
Autophagy HCS = autophagy modulation, high-content screen. MEF GFP-LC3 puncta imaging; test concentration mostly 10 µM. calls only at 10 µM (by protocol). actives 0.98% (n = 190,000). AID 463193;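 active = percentage of spot-positive cells more than 3 SD above its plate mean, without a fluorescence outlier flag or 80% toxicity; inconclusive = no clear call, values can overlap the other calls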
Each line names hits and unclear results; the compound was inactive in the other large screens.

Nc1cc2c(cc1C(=O)c1ccccc1F)OCCO2	none
CCCN(CCC)S(=O)(=O)c1ccc(C(=O)OCCN2C(=O)c3cccc4c(N5CCOCC5)ccc(c34)C2=O)cc1	Ins promoter up 6.2, Autophagy HCS active
CN1CCOCCOCCN(C)C1=O	none
Cc1cc(C)n(C(=O)CCC2COc3ccccc3O2)n1 (stereo not drawn)	Ins promoter up 3.5 (no result: bCat nuc transl)
N#CC(c1cccc(Cl)c1)c1ccc2c(C(F)(F)F)cc(C(F)(F)F)nc2n1 (stereo not drawn)	Ins promoter up inconclusive, Autophagy HCS active
CCOC(=O)C1CCCN(C(=O)CNS(=O)(=O)c2ccc(Br)s2)C1 (stereo not drawn)	none (no result: Ins promoter up)
CC(=O)NC(=S)Nc1cccc(S(=O)(=O)NC2=NCCC2)c1	none
CCCCNC(=S)N(C)/N=C/c1c(C)[nH]c2ccccc12	Autophagy HCS active (no result: bCat nuc transl)
COc1ccc(C2CC(=O)C=C(NCc3ccccc3)C2)cc1 (stereo not drawn)	none (no result: MT stabilizer, Autophagy HCS)
Cn1cc(/C=N/n2cnc3scc(-c4ccc(Cl)cc4)c3c2=O)c2ccccc21	bCat nuc transl 187
CC(C)n1cc(CN2CCN(CCc3ccccc3)C(CCO)C2)cn1 (stereo not drawn)	none
CCOC(=O)C(C(=O)Nc1nccs1)C1CCCCC1 (stereo not drawn)	none (no result: Ins promoter up)
CC1CCc2cccc3c2N1c1cc(C#N)c(C#N)cc1O3 (stereo not drawn)	Autophagy HCS active (no result: bCat nuc transl, Ins promoter up)
CC(=O)C1=C(C)NC(SCC(=O)c2ccc(-c3ccccc3)cc2)=C(C#N)C1c1cccnc1 (stereo not drawn)	Autophagy HCS active
COc1cc(OC)c2c(c1)C(=O)c1cc(OC)cc(OC)c1C2=O	none
O=C(CCc1nc(-c2cccs2)no1)NCc1ccc(F)cc1Cl	Autophagy HCS active (no result: bCat nuc transl)
COc1ccc(OC)c(Nc2nc3nonc3nc2N2CCCC(C)C2)c1 (stereo not drawn)	Autophagy HCS active
Cc1ccc(Cl)cc1NC(=O)c1cnn2c1NC(c1ccco1)CC2C(F)(F)F (stereo not drawn)	none (no result: bCat nuc transl, Ins promoter up)
CC(C)c1ccccc1NC(=O)CCc1nc2ccccc2s1	none
Cc1nn(-c2ccccc2)nc1CNS(C)(=O)=O	none (no result: MT stabilizer, Autophagy HCS)
COc1cc(C(c2c(C)[nH][nH]c2=O)c2c(C)[nH][nH]c2=O)ccc1OC(C)C	none
COc1ccc(/C=C2\SC(=S)N(NC(=O)c3csc4c3CCCC4)C2=O)cc1	none
N#C/C(=C/c1ccc(-c2ccccc2)o1)c1nc(-c2cccs2)cs1	Autophagy HCS active (no result: Ins promoter up)
CCCCCOc1ccc(Br)cc1/C(C)=N/NC1=NCCN1	Autophagy HCS active
Oc1ccc(Br)cc1C=Nc1ccc2c3c(cccc13)CC2	none
CCCCN1/C(=C/c2ccc3ccccc3[n+]2CC)Sc2ccccc21	Ins promoter up inconclusive, Autophagy HCS active
COc1ccc2cc3cc(C(=O)NCc4ccccn4)oc3nc2c1	Ins promoter up 3.3
O=C(Nc1cccnc1)OC1CCCC1	none
Cc1ccc(OCc2n[nH]c(=S)n2C2CCCCC2)cc1	none
O=C(OCCN1C(=O)c2cccc3c(N4CCOCC4)ccc(c23)C1=O)c1ccc(Cl)cc1	none
CC(OC(=O)c1oc2ccccc2c1COc1ccccc1)C(=O)NC(N)=O (stereo not drawn)	Autophagy HCS active
COc1ccc(-n2c(SCc3ccc(C#N)cc3)nnc2-c2ccccn2)cc1	none
COc1ccc(C(=O)NC(C)(C)C)cc1S(=O)(=O)N1CCCC1	none (no result: bCat nuc transl)
Cc1cc(=O)oc2cc(OCC(=O)N3CC(C)OC(C)C3)ccc12 (stereo not drawn)	none
O=C(Nc1ccc(C2CCCCC2)cc1)C1CCCN(c2ncccn2)C1 (stereo not drawn)	Ins promoter up 3.8 (no result: MT stabilizer, Autophagy HCS)
COc1ccc(C2/C=C\CN(S(=O)(=O)c3cccc4cccnc34)CC(=O)N2Cc2ccc(F)cc2)cc1 (stereo not drawn)	Ins promoter up 7.5 (no result: MT stabilizer, Autophagy HCS)
CCOc1ccc(C(=O)Nc2ccc(NC(=O)c3ccco3)c(Cl)c2)cc1Cl	Autophagy HCS active (no result: bCat nuc transl)
Cc1ccc(/C=C/C(=O)c2ccccc(=O)c2O)cc1C	none
c1csc(-c2csc3nc(CN4CCOCC4)nc(NCc4ccc5c(c4)OCO5)c23)c1	none
COc1ccc(-c2c(-c3ccc(O)cc3O)n[nH]c2C)cc1OC	MT stabilizer 35 (no result: bCat nuc transl)
Cc1ccc(S(=O)(=O)NN)c(C)c1N1CCCC1=O	none (no result: MT stabilizer, Autophagy HCS)
CCOc1ccc(NC(=O)c2ccco2)c([N+](=O)[O-])c1	MT stabilizer 12
Cc1ccc(NC(=O)c2ccc(NCCc3ccccc3)c([N+](=O)[O-])c2)cc1F	Autophagy HCS active
Cc1ccc(-c2cc(N)n(-c3ccccc3)n2)cc1	Ins promoter up 5.3
COc1ccc(C(=O)NC(=S)Nc2cccc(S(=O)(=O)N3CCOCC3)c2)cc1	MT stabilizer 22
